What was measured:
[1] = Cytotoxicity assay; format: cell-based; settings: African green monkey, Vero cells
Method in brief: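 Vero cells were seeded at 1 × 10^4 per well, grown to monolayer, then exposed for 24 h to 0.78125–100 μM test compound in DMEM with 1% FBS (DMSO <1% v/v), with an untreated control. Viability was read by CCK-8 (1 h, absorbance 450 nm). Survival % = (treated − blank)/(control − blank) × 100. Triplicate independent experiments.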

[2] = tested on: T. gondii tachyzoites in Vero cells; test: Plaque assay; format: cell-based, Toxoplasma gondii RH strain
Method in brief: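 Proliferation arm: Vero monolayers were infected with 2 × 10^4 tachyzoites per well for 8 h, then given 0.625–10.0 μM test compound in DMEM with 1% FBS for 24 h. Invasion arm: tachyzoites were pre-exposed to compound, then allowed to infect Vero cells for 2 h. Drug-free controls were included. After 48, 72 or 96 h, cells were PBS-washed, fixed in 4% paraformaldehyde and stained with crystal violet for 10 min. PVs per field and parasites per PV were counted in ≥20 random fields per well (40× objective).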

[3] = tested on: T. gondii tachyzoites; test: Anti-invasion assessment by qPCR; format: cell-based, Toxoplasma gondii RH strain
Method in brief: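 Vero monolayers were preincubated with 0.625–10.0 μM test compound in DMEM with 1% FBS. Controls were 11.5 μM azithromycin (positive) and no drug (negative). Then 2 × 10^6 fresh tachyzoites were added per well for 2 h. Cells were washed twice with DPBS and kept in DMEM for 24 h. DNA was extracted and the T. gondii 529 bp repeat quantified by qPCR. Inhibition rate is relative to untreated control, from triplicate independent experiments.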

[4] = tested on: T. gondii tachyzoites; test: Anti-proliferation activity by qPCR; format: cell-based, Toxoplasma gondii RH strain
Method in brief: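 Vero monolayers in 6-well plates were infected with 2 × 10^5 tachyzoites per well. After 8 h, test compound (0.625–10.0 μM) or azithromycin was added in DMEM with 1% FBS for 24 h, with a drug-free negative control. Total DNA was extracted and the 529 bp repeat quantified by qPCR. EC50 and therapeutic index were calculated. Values are mean ± SD of at least three independent experiments.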

[5] = Safety assay in mice; format: in vivo, mouse; settings: 5, 10 or 20 mg/kg intraperitoneal, over 7 days
Method in brief: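 BALB/c mice received test compound ip once daily for 7 days at 5, 10 or 20 mg/kg. It was formulated at 2 mg/mL in saline with 10% ethanol and 10% Cremophor EL. Controls received solvent alone or PBS. Clinical toxicity was monitored during dosing and for a further 23 days.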

[6] = Pharmacokinetics in mouse plasma; format: in vivo; settings: female, BALB/c, ip, 20 mg/kg
Method in brief: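 Test compound was formulated at 2 mg/mL in saline with 10% ethanol and 10% Cremophor EL. It was given ip at 20 mg/kg to 9 female BALB/c mice. Blood was sampled at 0, 0.083, 0.25, 0.5, 1, 2, 4, 8, 12 and 24 h and centrifuged at 3000 rpm for 10 min; plasma was stored at −20 °C. The PK model was selected by minimum AIC. Parameters are mean ± SD (n = 3).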

[7] = tested on: T. gondii tachyzoites; test: In vivo activity against T. gondii in infected mice; set-up: species or system Toxoplasma gondii RH strain in BALB/c mouse; settings: 20 mg/kg intraperitoneal once a day for 7 days, P ≤ 0.05
Method in brief: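 BALB/c mice were infected ip with 1 × 10^3 RH tachyzoites. Treatment started 4 h later, ip once daily for 7 days: test compound 20 mg/kg·bw, azithromycin 50 mg/kg·bw (positive control) or PBS. One mL of ascites was aspirated, washed and centrifuged, and DNA extracted. Parasites were quantified by PCR against a standard curve of serially diluted RH tachyzoite DNA (3.00 × 10^6 to 3.00 × 10^3/mL).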

[8] = tested on: T. gondii tachyzoites in Vero cells; test: Transmission electron microscopy; format: cell-based, Toxoplasma gondii RH strain; settings: 5 μM
Method in brief: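 Vero cells in T25 flasks were infected with 2 × 10^6 tachyzoites for 8 h, then cultured with 5 μM test compound for 8 or 24 h. Cells were detached with TrypLE (2 min), PBS-washed and fixed in 2.5% glutaraldehyde (4 °C, 12 h). Post-fixation used 1% osmium in the dark for 1.5 h. Samples were dehydrated through alcohol and acetone and embedded in Epon. Ultrathin sections were stained with uranyl acetate/lead citrate and examined by TEM.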

[9] = tested on: T. gondii tachyzoites; test: Mitochondrial membrane potential; format: cell-based, Toxoplasma gondii RH strain; settings: 1 or 5 μM, 8 or 24 h, P ≤ 0.05
Method in brief: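 Tachyzoites inside Vero monolayers were treated with 1 or 5 μM test compound in DMEM for 8 or 24 h. After a PBS wash, cultures were stained with 50 nM MitoTracker Red CMXRos for 20 min. Fluorescence was read on a microplate reader. Triplicate experiments.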

[10] = tested on: T. gondii tachyzoites; test: ATP level in tachyzoites; format: cell-based, Toxoplasma gondii RH strain; settings: 1 or 5 μM, 8 or 24 h, P ≤ 0.05
Method in brief: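 Infected Vero cultures were exposed to 1 or 5 μM test compound in DMEM for 8 or 24 h. Tachyzoites were then isolated, purified and lysed, and ATP was measured and expressed as μmol/L. Three independent experiments were run.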

[11] = tested on: T. gondii tachyzoites; test: ROS production assay; format: cell-based, Toxoplasma gondii RH strain; settings: 1 or 5 μM, dose-dependent
Method in brief: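 Infected Vero cultures were treated with 1 or 5 μM test compound or left untreated. Then 2 × 10^6 tachyzoites were isolated and PBS-washed. They were loaded with 7.5 μM CMH2DCFDA for 10 min, washed three times and resuspended in PBS. Fluorescence was read at excitation 488 nm and emission 525 nm. Triplicate experiments.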

In the case of `CCCCCCCc1cc(O)c2ccccc2[n+]1[O-]` [HQNO, 2-Heptyl-4-hydroxyquinoline N-oxide], the IC50 at 24 h [1] is reported as 33.4 µM, the “tachyzoite growth (plaques formed)” value ([2]; 0.625–10 μM, after 6 days of incubation) is reported as “dose-dependent inhibition” and the “average number of tachyzoites within the PVs” value ([2]; P ≤ 0.05) is reported as “decreased”. The “invasion and proliferation ability of T. gondii (plaque)” value ([2]; after 48 h, 72 h, 96 h of incubation, P ≤ 0.05) was “significantly reduced”, the “PV number vs control” value ([2]; pre- and post-infection, P ≤ 0.05) was “decreased significantly” and the “T. gondii invasion vs control” value ([3]; 0.625–10 μM, P ≤ 0.05) was “significantly inhibited”. The “T. gondii tachyzoite intracellular proliferation vs control” value ([4]; 0.625–10 μM, concentration-dependent, P ≤ 0.05) was “significantly (P ≤ 0.05) inhibited”, the “clinical toxicity in mice” value [5] was “no obvious clinical toxicity” and the AUC(0-inf) [6] was 3880 ± 308 ng·h/mL. It also gave an AUC(0-t) [6] of 3860 ± 301 ng·h/mL, an MRT inf [6] of 1.62 ± 0.464 h and an MRT last [6] of 1.56 ± 0.446 h. It also gave a Tmax [6] of 4.98 min, a half-life [6] of 1.43 ± 0.393 h and a k el [6] of 0.000135 s⁻¹. For the same molecule, the “parasite burden in mouse peritoneum” value [7] was “significantly decreased”, the “ultrastructure of T. gondii mitochondria (TEM)” value ([8]; 8 h) was “swollen” and the “ultrastructure of T. gondii (TEM)” value ([8]; 24 h) was “parasite death”. The “effect on mitochondria of host cells around PVs (TEM)” value ([8]; Vero host cells) was “does not affect”, the “ΔΨm in parasites vs control” value [9] was “significant dose-dependent decreases” and the “ATP levels in parasites vs control” value [10] was “significant dose-dependent decreases”. For the same molecule, the “ROS levels in T. gondii vs control” value [11] was “increase”.

In the case of `CC[C@H]1OC(=O)[C@H](C)[C@@H](O[C@H]2C[C@@](C)(OC)[C@@H](O)[C@H](C)O2)[C@H](C)[C@@H](O[C@@H]2O[C@H](C)C[C@H](N(C)C)[C@H]2O)[C@](C)(O)C[C@@H](C)CN(C)[C@H](C)[C@@H](O)[C@]1(C)O` [azithromycin], the inhibition at 11.5 µM ([3]; Toxoplasma gondii, read-out: anti-invasion inhibition rate) is reported as 54% and the “inhibition rate on intracellular proliferation of T. gondii tachyzoites” value ([4]; positive control drug, 24 h, qPCR) is reported as 37.50%.

Source: article PMC9929485 (International Journal for Parasitology: Drugs and Drug …, 2023)
